The source made the active and inactive calls. The rule behind the calls is not given here.
Assays:
[1] = system: N1E-115; experiment: Blockade of voltage-gated sodium channel in mouse N1E-115 cells assessed as stimulation at 100 umol at -90 mV holding potential by whole-cell patch clamp electrophysiological assay relative to control; type: cell-based
Procedure, shortened: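 Whole-cell patch clamp with borosilicate glass electrodes on single cultured N1E-115 neuroblastoma cells. Compound at 100 µmol, holding potential -90 mV. Voltage-dependent sodium current expressed as % of control stimulation (no compound). Results from 5–8 cells averaged with SEM; significance by Student's t-test.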

[2] = system: Mus musculus; experiment: Anticonvulsant activity in mouse assessed as protection against maximal electric shock-induced seizures at 300 mg/kg, ip after 4 hrs; type: functional, organism-based; set-up: dose 300 mg/kg
Procedure, shortened: (§1)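 Phase I maximal electroshock screen in mice. Compound given ip as a suspension in 0.5% methylcellulose at 30, 100 or 300 mg/kg, tested at 30 min and 4 h. Small groups (1–8); result is number protected/number tested.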

[3] = system: Mus musculus; experiment: Anticonvulsant activity in mouse assessed as protection against maximal electric shock-induced seizures at 300 mg/kg, ip after 0.5 hrs; type: functional, organism-based; set-up: dose 300 mg/kg; procedure, shortened: as §1
[4] = system: Rattus norvegicus; experiment: Neurotoxicity in rat assessed as neurological deficit at 30 mg/kg, po after 0.5 hrs […]; type: toxicity, organism-based; set-up: dose 30 mg/kg, route oral; settings: in vivo
Procedure, shortened: (§2)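 Rats given the compound, suspended in 0.5% methylcellulose, by the stated route and dose. Neurological deficit was recorded at the listed times as ataxia and loss of placing response and muscle tone. Reported as number of rats showing toxicity/number tested.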

[5] = system: Rattus norvegicus; experiment: Neurotoxicity in rat assessed as neurological deficit at 30 mg/kg, po after 0.25 hrs […]; type: toxicity, organism-based; set-up: dose 30 mg/kg, route oral; settings: in vivo; procedure, shortened: as §2
[6] = system: Mus musculus; experiment: Anticonvulsant activity in mouse assessed as protection against maximal electric shock-induced seizures at 100 mg/kg, ip after 4 hrs; type: functional, organism-based; set-up: dose 100 mg/kg; procedure, shortened: as §1
[7] = system: Mus musculus; experiment: Anticonvulsant activity against subcutaneous pentylenetetrazole-induced seizures in mouse at 30 mg/kg, ip after 4 hrs; type: functional, organism-based; set-up: dose 30 mg/kg
Procedure, shortened: (§3)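 Phase I screen in mice. Compound given ip as a suspension in 0.5% methylcellulose, read at 30 min and 4 h. Pentylenetetrazole 85 mg/kg in 0.9% NaCl was injected sc into the posterior midline and animals watched ≥30 min. Protection meant no clonic spasm lasting ≥5 s. Groups of 1–8 animals; result is protected/tested.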

[8] = system: Mus musculus; experiment: Anticonvulsant activity against subcutaneous pentylenetetrazole-induced seizures in mouse at 30 mg/kg, ip after 0.5 hrs; type: functional, organism-based; set-up: dose 30 mg/kg; procedure, shortened: as §3
[9] = system: Rattus norvegicus; experiment: Neurotoxicity in rat assessed as neurological deficit at 30 mg/kg, po after 2 hrs […]; type: toxicity, organism-based; set-up: dose 30 mg/kg, route oral; settings: in vivo; procedure, shortened: as §2
[10] = system: Mus musculus; experiment: Anticonvulsant activity against subcutaneous pentylenetetrazole-induced seizures in mouse at 100 mg/kg, ip after 0.5 hrs; type: functional, organism-based; set-up: dose 100 mg/kg; procedure, shortened: as §3
[11] = system: Rattus norvegicus; experiment: Anticonvulsant activity in rat assessed as protection against maximal electric shock-induced seizures at 30 mg/kg, po after 0.5 hrs; type: functional, organism-based; set-up: dose 30 mg/kg
Procedure, shortened: (§4)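 MES test in rats dosed orally at 30 mg/kg as a suspension in 0.5% methylcellulose, read at 0.25–4 h. Four rats per time point; result is protected/tested.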

[12] = system: Mus musculus; experiment: Neurotoxicity in mouse assessed as inability to maintain equilibrium on rotarod at 300 mg/kg, ip after 4 hrs by rotarod test; type: toxicity, organism-based; set-up: dose 300 mg/kg, route intraperitoneal; settings: in vivo
Procedure, shortened: (§5)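 Drug given ip to mice as a suspension in 0.5% methylcellulose. At the stated time after dosing, each mouse was placed on a 1 inch knurled rod turning at 6 rpm. Neurotoxicity = inability to stay balanced at least 1 min in each of three trials. Scored as animals toxic/animals tested in small groups.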

[13] = system: Mus musculus; experiment: Anticonvulsant activity against subcutaneous pentylenetetrazole-induced seizures in mouse at 300 mg/kg, ip after 4 hrs; type: functional, organism-based; set-up: dose 300 mg/kg; procedure, shortened: as §3
[14] = system: Mus musculus; experiment: Anticonvulsant activity against subcutaneous pentylenetetrazole-induced seizures in mouse at 100 mg/kg, ip after 4 hrs; type: functional, organism-based; set-up: dose 100 mg/kg; procedure, shortened: as §3
[15] = system: Mus musculus; experiment: Anticonvulsant activity in mouse assessed as protection against maximal electric shock-induced seizures at 30 mg/kg, ip after 0.5 hrs; type: functional, organism-based; set-up: dose 30 mg/kg; procedure, shortened: as §1
[16] = system: Mus musculus; experiment: Neurotoxicity in mouse assessed as inability to maintain equilibrium on rotarod at 100 mg/kg, ip after 4 hrs by rotarod test; type: toxicity, organism-based; set-up: dose 100 mg/kg, route intraperitoneal; settings: in vivo; procedure, shortened: as §5
[17] = system: Mus musculus; experiment: Anticonvulsant activity in mouse assessed as protection against maximal electric shock-induced seizures at 30 mg/kg, ip after 4 hrs; type: functional, organism-based; set-up: dose 30 mg/kg; procedure, shortened: as §1
[18] = system: Mus musculus; experiment: Neurotoxicity in mouse assessed as inability to maintain equilibrium on rotarod at 30 mg/kg, ip after 4 hrs by rotarod test; type: toxicity, organism-based; set-up: dose 30 mg/kg, route intraperitoneal; settings: in vivo; procedure, shortened: as §5
[19] = system: Mus musculus; experiment: Neurotoxicity in mouse assessed as inability to maintain equilibrium on rotarod at 30 mg/kg, ip after 0.5 hrs by rotarod test; type: toxicity, organism-based; set-up: dose 30 mg/kg, route intraperitoneal; settings: in vivo; procedure, shortened: as §5
[20] = system: Rattus norvegicus; experiment: Anticonvulsant activity in rat assessed as protection against maximal electric shock-induced seizures at 30 mg/kg, po after 0.25 hrs; type: functional, organism-based; set-up: dose 30 mg/kg; procedure, shortened: as §4
[21] = system: Mus musculus; experiment: Neurotoxicity in mouse assessed as inability to maintain equilibrium on rotarod at 300 mg/kg, ip after 0.5 hrs by rotarod test; type: toxicity, organism-based; set-up: dose 300 mg/kg, route intraperitoneal; settings: in vivo; procedure, shortened: as §5
[22] = system: Rattus norvegicus; experiment: Neurotoxicity in rat assessed as neurological deficit at 30 mg/kg, po after 4 hrs by rotarod test; type: toxicity, organism-based; set-up: dose 30 mg/kg, route oral; settings: in vivo; procedure, shortened: as §2
[23] = system: Mus musculus; experiment: Anticonvulsant activity against subcutaneous pentylenetetrazole-induced seizures in mouse at 300 mg/kg, ip after 0.5 hrs; type: functional, organism-based; set-up: dose 300 mg/kg; procedure, shortened: as §3
[24] = system: Rattus norvegicus; experiment: Neurotoxicity in rat assessed as neurological deficit at 30 mg/kg, po after 1 hr […]; type: toxicity, organism-based; set-up: dose 30 mg/kg, route oral; settings: in vivo; procedure, shortened: as §2
[25] = system: Mus musculus; experiment: Anticonvulsant activity in mouse assessed as protection against maximal electric shock-induced seizures at 100 mg/kg, ip after 0.5 hrs; type: functional, organism-based; set-up: dose 100 mg/kg; procedure, shortened: as §1

With `Nc1nnc(-c2cccc(Cl)c2Cl)c(N)n1` the Activity [1] was 67%.

For `Cc1cccc(C)c1OCC(=O)NC1CCC(O)CC1.Cl` (racemic), the Activity [2] was “inactive”, the Activity [3] was “Active” and the Activity [4] was “Non-toxic”. The Activity [5] was “Non-toxic”, the Activity [6] was “inactive” and the Activity [7] was “inactive”. The Activity [8] was “inactive”, the Activity [9] was “Non-toxic” and the Activity [10] was “inactive”. For the same molecule, the Activity [11] was “Active”, the Activity [12] was “Non-toxic” and the Activity [13] was “inactive”. For the same molecule, the Activity [14] was “inactive”, the Activity [15] was “inactive” and the Activity [16] was “Non-toxic”. For the same molecule, the Activity [17] was “inactive”, the Activity [18] was “Non-toxic” and the Activity [19] was “Non-toxic”. For the same molecule, the Activity [20] was “Active”, the Activity [21] was “Toxic” and the Activity [22] was “Non-toxic”. The Activity [23] was “Active”, the Activity [24] was “Non-toxic” and the Activity [25] was “Active”.

— ChEMBL document CHEMBL1921792, “Synthesis and anticonvulsant activity of trans- and cis-2-(2,6-dimethylphenoxy)-N-(2- or 4-hydroxycyclohexyl)acetamides and their amine analogs” (Bioorg Med Chem, 2011)
